Data from ChEMBL document CHEMBL3992537, “Design, Synthesis, and Biological Evaluation of Small, High-Affinity Siglec-7 Ligands: Toward Novel Inhibitors of Cancer Immune Evasion” (J Med Chem, 2017).
The source made the active and inactive calls. No cut-off for these calls is given here.

How the values were obtained:
[1] = molecular target: T1, Sialic acid-binding Ig-like lectin 7 (Homo sapiens, UniProt Q9Y286); test: Binding affinity to human IgG1-fused Siglec-7-Fc assessed as inhibition of Siglec-7-Fc binding to RBC preincubated for 10 mins followed by RBC addition measured after 20 mins by FACS analysis relative to sodium (4S,5R,6R)-5-acetamido-4-hydroxy-2-methoxy-6-((1R,2R)-1,2,3 trihydroxypropyl)tetrahydro-2H-pyran-2-carboxylate
T1 sequence (Q9Y286 whole entry, the tested form may be a part): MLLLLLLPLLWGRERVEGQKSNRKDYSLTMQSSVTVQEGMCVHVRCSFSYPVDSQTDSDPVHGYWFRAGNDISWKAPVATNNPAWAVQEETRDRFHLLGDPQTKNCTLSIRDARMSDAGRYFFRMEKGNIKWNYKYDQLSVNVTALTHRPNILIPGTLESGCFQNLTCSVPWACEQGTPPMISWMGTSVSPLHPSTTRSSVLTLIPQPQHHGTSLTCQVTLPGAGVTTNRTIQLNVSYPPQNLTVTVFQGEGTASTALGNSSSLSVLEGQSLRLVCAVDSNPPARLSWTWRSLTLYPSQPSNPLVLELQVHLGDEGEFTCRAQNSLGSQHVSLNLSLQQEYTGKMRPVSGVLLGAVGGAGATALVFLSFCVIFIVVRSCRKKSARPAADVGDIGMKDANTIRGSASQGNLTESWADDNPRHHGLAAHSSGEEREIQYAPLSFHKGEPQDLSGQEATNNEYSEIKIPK
How it was run: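 RBC flow-cytometry competition as above: Siglec-7-Fc 0.2 μg/mL with ligand 10 min at RT, then RBCs 20 min on ice, detected by anti-Fc-biotin/streptavidin-PE MFI. The reference ligand α-Me Neu5Ac is run in the same test. Relative inhibitory potency is calculated intra-test against it to offset inter-test variation from fresh RBCs.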

[2] = molecular target: T1, Sialic acid-binding Ig-like lectin 7; test: Binding affinity to human IgG1-fused Siglec-7-Fc assessed as inhibition of Siglec-7-Fc binding to RBC preincubated for 10 mins followed by RBC addition measured after 20 mins by FACS analysis
How it was run: (§1)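 Siglec-7-Fc (human IgG1 fusion), 0.2 μg/mL, premixed 10 min at RT in PBS with inhibitor dilution series. The mix is then added to pelleted freshly isolated human RBCs (0.1% suspension) for 20 min on ice. Bound Fc is detected with biotin goat anti-human Fc (10 μg/mL) and streptavidin-PE, then formaldehyde-fixed and read by flow cytometry. % inhibition is from MFI, with unstained RBCs as 100% and no inhibitor as 0%. IC50 derived.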

[3] = molecular target: T1, Sialic acid-binding Ig-like lectin 7; test: Binding affinity to human IgG1-fused Siglec-7-Fc measured after 2.5 hrs by ELISA
How it was run: (§2)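 Streptavidin-coated plates carry 4 μg/mL biotinylated 6′sialyl-N-acetyllactosamine-polyacrylamide and are BSA-blocked. Ligand 10-fold dilutions (1 mM to 1 × 10⁻⁵ mM, PBS) and hSiglec7-Fc precomplexed with AP anti-human IgG are added for 2.5 h at 37 °C. Plates are developed with p-nitrophenyl phosphate (pH 9.8) and read at 405 nm for IC50. 3′- and 6′-sialyllactose serve as references for relative potency.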

[4] = molecular target: T1, Sialic acid-binding Ig-like lectin 7; test: Binding affinity to human IgG1-fused Siglec-7-Fc measured after 2.5 hrs by ELISA relative to 3'sialyllactose; how it was run: as §2
[5] = molecular target: T1, Sialic acid-binding Ig-like lectin 7; test: Ratio of 3'sialyllactose Kd to relative inhibitory potency of test compound for human IgG1-fused Siglec-7-Fc by ELISA
How it was run: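 The Kd value is extrapolated by dividing the known Kd of 3′sialyllactose by the ELISA relative inhibitory potency. The ELISA uses plate-bound 6′sialyl-LacNAc-polyacrylamide with AP-precomplexed Siglec-7-Fc, 2.5 h at 37 °C, read at 405 nm.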

[6] = molecular target: Sialic acid-binding Ig-like lectin 9 (Homo sapiens) (UniProt Q9Y336); test: Binding affinity to human IgG1-fused Siglec-9-Fc assessed as inhibition of Siglec-9-Fc binding to K562 cells preincubated for 10 mins followed by K562 cell addition measured after 20 mins by FACS analysis
Sialic acid-binding Ig-like lectin 9 (Homo sapiens), sequence (Q9Y336 whole entry, the tested form may be a part): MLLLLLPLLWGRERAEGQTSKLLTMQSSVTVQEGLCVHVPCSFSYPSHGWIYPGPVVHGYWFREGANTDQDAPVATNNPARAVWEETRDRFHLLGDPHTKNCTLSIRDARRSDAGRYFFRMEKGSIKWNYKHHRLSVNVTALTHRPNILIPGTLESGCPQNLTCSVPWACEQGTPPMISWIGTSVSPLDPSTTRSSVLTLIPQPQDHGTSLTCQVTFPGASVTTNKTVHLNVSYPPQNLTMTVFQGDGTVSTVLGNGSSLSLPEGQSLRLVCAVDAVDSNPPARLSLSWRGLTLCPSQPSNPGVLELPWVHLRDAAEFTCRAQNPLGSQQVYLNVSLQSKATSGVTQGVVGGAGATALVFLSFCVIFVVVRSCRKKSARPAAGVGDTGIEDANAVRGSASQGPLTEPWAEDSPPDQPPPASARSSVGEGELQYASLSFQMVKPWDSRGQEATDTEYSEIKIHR
How it was run: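 Human IgG1-fused Siglec-9-Fc is preincubated with inhibitor dilutions, then co-incubated with K562 cells instead of RBCs. Later steps follow the RBC assay: anti-Fc-biotin and streptavidin-PE detection, fixation, and flow cytometry. Inhibition is calculated from MFI as for RBCs. At least three independent experiments.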

[7] = Cytotoxicity against human NK cells assessed as viable cells up to 10 mM; type: cell-based; details: nk cell
How it was run: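 Human NK cells are isolated by negative selection from PBMCs and prestimulated 24 h with 100 IU/mL IL-2. They are then incubated 24 h with the Siglec-7 inhibitor at concentrations up to 10 mM. Viability is assessed by live–dead staining and flow cytometry.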

K562 = test: Cytotoxicity against human K562 cells assessed as viable cells; type: cell-based
[8] = Cytotoxicity against human MEL1106 cells assessed as viable cells; type: cell-based
[9] = molecular target: T1, Sialic acid-binding Ig-like lectin 7; test: Binding affinity to human IgG1-fused Siglec-7-Fc; how it was run: as §1

Compound | fold change (FC) [1] | other results
CC(=O)N[C@H]1[C@H]([C@H](O)[C@H](O)CNC(=O)C(=O)Nc2ccccc2)O[C@@](OCCCn2cc(-c3ccc(-c4ccccc4)cc3)nn2)(C(=O)O)C[C@@H]1O | 6.8 | 
COC1(C(=O)O)C[C@H](O)[C@@H](NC(C)=O)[C@H]([C@H](O)[C@H](O)CNC(=O)Cc2ccc3ccccc3c2)O1 (some centres undefined) | 8.2 | 
COC1(C(=O)O)C[C@H](O)[C@@H](NC(C)=O)[C@H]([C@H](O)[C@H](O)CNC(=O)Cc2ccccc2)O1 (some centres undefined) | 10 | 
CC(=O)N[C@H]1[C@H]([C@H](O)[C@H](O)CNS(=O)(=O)NC(=O)OCc2ccccc2)O[C@@](OCCCn2cc(-c3ccc(-c4ccccc4)cc3)nn2)(C(=O)O)C[C@@H]1O | 0.27 | 
COC1(C(=O)O)C[C@H](O)[C@@H](NC(C)=O)[C@H]([C@H](O)[C@H](O)CNC(=O)CC2CCCCC2)O1 (some centres undefined) | < 1.5 | 
CC(=O)N[C@H]1[C@H]([C@H](O)[C@H](O)CNC(=O)C(=O)O)O[C@@](OCCCn2cc(-c3ccc(-c4ccccc4)cc3)nn2)(C(=O)O)C[C@@H]1O | 3.6 | 
CC(=O)N[C@H]1[C@H]([C@H](O)[C@H](O)CS)O[C@@](OCCCn2cc(-c3ccc(-c4ccccc4)cc3)nn2)(C(=O)O)C[C@@H]1O | 0.52 | 
COC1(C(=O)O)C[C@H](O)[C@@H](NC(C)=O)[C@H]([C@H](O)[C@H](O)CNC(=O)C(=O)Nc2ccccc2)O1 (some centres undefined) | 58 | 
CC(=O)N[C@H]1[C@H]([C@H](O)[C@H](O)CN)O[C@@](OCCCn2cc(-c3ccc(-c4ccccc4)cc3)nn2)(C(=O)O)C[C@@H]1O | 0.24 | 
COC1(C(=O)O)C[C@H](O)[C@@H](NC(C)=O)[C@H]([C@H](O)[C@H](O)CNC(=O)c2ccccc2)O1 (some centres undefined) | < 1.5 | 
CCS(=O)(=O)NC[C@@H](O)[C@@H](O)[C@@H]1O[C@@](OCCCn2cc(-c3ccc(-c4ccccc4)cc3)nn2)(C(=O)O)C[C@H](O)[C@H]1NC(C)=O | 5210 | IC50 [2]: 1.6 µM; IC50 [3]: 230 µM; fold change (FC) [4]: 161; Ratio [5]: 4.2
CC(=O)N[C@H]1[C@H]([C@H](O)[C@H](O)CNS(C)(=O)=O)O[C@@](OCCCn2cc(-c3ccc(-c4ccccc4)cc3)nn2)(C(=O)[O-])C[C@@H]1O.[Na+] | 3120 | IC50 [2]: 2.6 µM; inhibition [6]: Active; IC50 [3]: 260 µM; fold change (FC) [4]: 141; Activity [7]: Non-Toxic; Activity (K562): Non-Toxic; Ratio [5]: 4.8; Activity [8]: Non-Toxic
CC(=O)N[C@H]1[C@H]([C@H](O)[C@H](O)CO)O[C@@](OC[C@H]2O[C@@H](O[C@H]3[C@H](O)[C@@H](O)[C@H](O)O[C@@H]3CO)[C@H](O)[C@@H](O)[C@H]2O)(C(=O)O)C[C@@H]1O |  | IC50 [3]: 25600 µM; fold change (FC) [4]: 1.4; Kd [9]: 240 µM
CCCS(=O)(=O)NC[C@@H](O)[C@@H](O)[C@@H]1O[C@@](OCCCn2cc(-c3ccc(-c4ccccc4)cc3)nn2)(C(=O)O)C[C@H](O)[C@H]1NC(C)=O | 0.33 | 
CC(=O)N[C@H]1[C@H]([C@H](O)[C@H](O)CNS(=O)(=O)NS(N)(=O)=O)O[C@@](OCCCn2cc(-c3ccc(-c4ccccc4)cc3)nn2)(C(=O)O)C[C@@H]1O | 1 | 
CC(=O)N[C@H]1[C@H]([C@H](O)[C@H](O)CNC(=O)Cc2ccccc2)O[C@@](OCCCn2cc(-c3ccc(-c4ccccc4)cc3)nn2)(C(=O)O)C[C@@H]1O | 0.6 | 
CC(=O)N[C@H]1[C@H]([C@H](O)[C@H](O)CNCc2ccccc2)O[C@@](OCCCn2cc(-c3ccc(-c4ccccc4)cc3)nn2)(C(=O)O)C[C@@H]1O | < 0.5 | 
COC1(C(=O)O)C[C@H](O)[C@@H](NC(C)=O)[C@H]([C@H](O)[C@H](O)CO)O1 (some centres undefined) |  | IC50 [2]: 8070 µM
CC(=O)N[C@H]1[C@H]([C@H](O)[C@H](O)CO)O[C@@](OCCCn2cc(-c3ccc(-c4ccccc4)cc3)nn2)(C(=O)O)C[C@@H]1O | 152 | IC50 [2]: 53 µM

Compound | fold change (FC) [1] | other results
CC(=O)N[C@H]1[C@H]([C@H](O)[C@H](O)CNS(=O)(=O)c2ccccc2)O[C@@](OCCCn2cc(-c3ccc(-c4ccccc4)cc3)nn2)(C(=O)O)C[C@@H]1O | 0.49 | 
COC1(C(=O)O)C[C@H](O)[C@@H](NC(C)=O)[C@H]([C@H](O)[C@H](O)CNC(=O)Cc2ccc(-c3ccccc3)cc2)O1 (some centres undefined) | 4.5 | 
CCCNC[C@@H](O)[C@@H](O)[C@@H]1O[C@@](OCCCn2cc(-c3ccc(-c4ccccc4)cc3)nn2)(C(=O)O)C[C@H](O)[C@H]1NC(C)=O | < 0.5 | 
CC(=O)N[C@H]1[C@H]([C@H](O)[C@H](O)CNS(=O)(=O)Cc2ccccc2)O[C@@](OCCCn2cc(-c3ccc(-c4ccccc4)cc3)nn2)(C(=O)O)C[C@@H]1O | 0.17 | 
CC(=O)N[C@H]1[C@H]([C@H](O)[C@H](O)CNS(=O)(=O)C(F)(F)F)O[C@@](OCCCn2cc(-c3ccc(-c4ccccc4)cc3)nn2)(C(=O)O)C[C@@H]1O | 0.41 | 
COC1(C(=O)O)C[C@H](O)[C@@H](NC(C)=O)[C@H]([C@H](O)[C@H](O)CNC(=O)Nc2ccccc2)O1 (some centres undefined) | < 1 | 
CC(=O)N[C@H]1[C@H]([C@H](O)[C@H](O)CO)O[C@@](O[C@H]2[C@@H](O)[C@@H](CO)O[C@@H](O[C@H]3[C@H](O)[C@@H](O)[C@H](O)O[C@@H]3CO)[C@@H]2O)(C(=O)O)C[C@@H]1O |  | IC50 [3]: 36900 µM; Kd [9]: 680 µM
COC1(C(=O)O)C[C@H](O)[C@@H](NC(C)=O)[C@H]([C@H](O)[C@H](O)CNC(=O)CC23CC4CC(CC(C4)C2)C3)O1 (some centres undefined) | < 1.5 | 
CC(=O)N[C@H]1[C@H]([C@H](O)[C@H](O)CNS(=O)(=O)O)O[C@@](OCCCn2cc(-c3ccc(-c4ccccc4)cc3)nn2)(C(=O)O)C[C@@H]1O | 33 | 
CC(=O)N[C@H]1[C@H]([C@H](O)[C@H](O)CNS(=O)(=O)c2cccc3c(N(C)C)cccc23)O[C@@](OCCCn2cc(-c3ccc(-c4ccccc4)cc3)nn2)(C(=O)O)C[C@@H]1O | 0.09 | 
CC(=O)N[C@H]1[C@H]([C@H](O)[C@H](O)CNc2c(O)c(=O)c2=O)O[C@@](OCCCn2cc(-c3ccc(-c4ccccc4)cc3)nn2)(C(=O)O)C[C@@H]1O | 0.28 | 
COC1(C(=O)O)C[C@H](O)[C@@H](NC(C)=O)[C@H]([C@H](O)[C@H](O)CNC(=O)C(N)=O)O1 (some centres undefined) | 4.1 | 
CC(=O)NC[C@@H](O)[C@@H](O)[C@@H]1O[C@@](OCCCn2cc(-c3ccc(-c4ccccc4)cc3)nn2)(C(=O)O)C[C@H](O)[C@H]1NC(C)=O | 0.73 | 
COC1(C(=O)O)C[C@H](O)[C@@H](NC(C)=O)[C@H]([C@H](O)[C@H](O)CNC(=O)Cc2cccc3ccccc23)O1 (some centres undefined) | < 1.5 | 
CC(=O)N[C@H]1[C@H]([C@H](O)[C@H](O)CNC(=O)C(N)=O)O[C@@](OCCCn2cc(-c3ccc(-c4ccccc4)cc3)nn2)(C(=O)O)C[C@@H]1O | 3.5 | 
CCCCS(=O)(=O)NC[C@@H](O)[C@@H](O)[C@@H]1O[C@@](OCCCn2cc(-c3ccc(-c4ccccc4)cc3)nn2)(C(=O)O)C[C@H](O)[C@H]1NC(C)=O | 0.16 | 
CC(=O)N[C@H]1[C@H]([C@H](O)[C@@H](C)O)O[C@@](OCCCn2cc(-c3ccc(-c4ccccc4)cc3)nn2)(C(=O)O)C[C@@H]1O | 0.15 | 
CC(=O)N[C@H]1[C@H]([C@H](O)[C@H](O)CNS(N)(=O)=O)O[C@@](OCCCn2cc(-c3ccc(-c4ccccc4)cc3)nn2)(C(=O)O)C[C@@H]1O | 0.45 | 
COC1(C(=O)O)C[C@H](O)[C@@H](NC(C)=O)[C@H]([C@H](O)[C@H](O)CNC(=O)c2ccc(-c3ccccc3)cc2)O1 (some centres undefined) | < 1.5 | 
